Measurements: ChEMBL document CHEMBL1135989, “Synthesis and in vitro pharmacology of substituted quinoline-2,4-dicarboxylic acids as inhibitors of vesicular glutamate transport” (J Med Chem, 2002)

Tests used:
[1] = target: T1, Vesicular glutamate transporter 3 (Rattus norvegicus) (UniProt Q7TSF2); assay: Inhibition of Vesicular glutamate transporter (VGLUT) by the ability to block the uptake of 250 uM of [3,4-3H]-L-glutamate into synaptic vesicles isolated from rat forebrain at a 20 fold excess (5 mM) of inhibitor; assay type: functional
T1 sequence (whole entry): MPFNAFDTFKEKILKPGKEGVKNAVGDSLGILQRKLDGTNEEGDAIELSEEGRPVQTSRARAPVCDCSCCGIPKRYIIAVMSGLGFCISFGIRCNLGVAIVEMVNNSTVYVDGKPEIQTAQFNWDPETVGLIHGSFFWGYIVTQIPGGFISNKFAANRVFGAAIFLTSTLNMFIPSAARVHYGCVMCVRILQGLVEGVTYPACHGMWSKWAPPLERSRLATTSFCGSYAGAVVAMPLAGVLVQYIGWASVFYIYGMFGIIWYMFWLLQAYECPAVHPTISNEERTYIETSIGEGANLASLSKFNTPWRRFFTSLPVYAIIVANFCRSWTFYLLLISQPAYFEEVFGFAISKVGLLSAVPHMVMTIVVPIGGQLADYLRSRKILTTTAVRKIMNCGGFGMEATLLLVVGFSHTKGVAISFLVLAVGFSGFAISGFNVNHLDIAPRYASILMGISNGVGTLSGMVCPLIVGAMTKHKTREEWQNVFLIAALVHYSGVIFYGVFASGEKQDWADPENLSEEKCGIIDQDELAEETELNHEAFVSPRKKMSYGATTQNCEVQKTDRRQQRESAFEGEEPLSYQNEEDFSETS
Procedure, shortened: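 Inhibitor at 5 mM added with substrate. Quenched in ice-cold 150 mM KCl, filtered, counted by LSC. ATP-free uptake subtracted. Expressed as % of control uptake, mean ± SEM (n).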

[2] = target: T1, Vesicular glutamate transporter 3 (Rattus norvegicus); assay: Inhibition of Vesicular glutamate transporter (VGLUT) by the ability to block the uptake of 250 uM of [3,4-3H]-L-glutamate into synaptic vesicles isolated from rat forebrain at equimolar conc. (250 uM ); assay type: functional
Procedure, shortened: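 Same vesicle uptake set-up (0.25 mM [3H]-L-glutamate, 2.0 mM ATP, 30 °C, 1.5 min, filtration/LSC, ATP-free background subtracted), with inhibitor at 250 µM added with substrate. Expressed as % of control uptake, mean ± SEM (n).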

[3] = target: T2, Vesicular glutamate transporter 3 (Rattus norvegicus, UniProt Q7TSF2); assay: Estimated inhibitory conc. against Vesicular glutamate transporter (VGLUT), using Cheng-Prushoff equation
T2 sequence (Q7TSF2 whole entry): T1 sequence (whole entry)
Procedure, shortened: (§1)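 Rat forebrain synaptic vesicles (male Sprague-Dawley, stored -80 °C). Vesicles (100-150 µg protein) preincubated 5 min at 30 °C. Ran 1.5 min, then filtration and LSC. Uptake without ATP subtracted. IC50 from dose-response; Ki by Cheng-Prusoff.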

[4] = target: T2, Vesicular glutamate transporter 3; assay: Evaluated for competitive inhibition against Vesicular glutamate transporter (VGLUT), and Ki value was reported.
[5] = target: T2, Vesicular glutamate transporter 3; assay: Inhibitory conc. against Vesicular glutamate transporter (VGLUT), derived from Lineweaver-Burke analysis
Procedure, shortened: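 Uptake into rat forebrain synaptic vesicles (ATP 2.0 mM, 30 °C, 1.5 min, [3H]-L-glutamate, filtration and LSC) run across both inhibitor and substrate concentrations. Ki from Lineweaver-Burk double reciprocal plots (1/V vs 1/[S]) and a replot of Km(app) against inhibitor concentration.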

[6] = target: T2, Vesicular glutamate transporter 3; assay: Compound was evaluated for the inhibition of Vesicular glutamate transporter (VGLUT)
[7] = target: T2, Vesicular glutamate transporter 3; assay: Compound was evaluated for competitive inhibition against Vesicular glutamate transporter (VGLUT), and Ki value was reported,.using Cheng-Prushoff equation; procedure, shortened: as §1

| Structure (SMILES) | Glutamate uptake remaining (% of control) [1] | Glutamate uptake remaining (% of control) [2] | also measured |
| --- | --- | --- | --- |
| O=C(O)c1cc(C(=O)O)c2cccc(F)c2n1 | 39% | 100% | – |
| O=C(O)c1cc(C(=O)O)c2c(-c3ccccc3)cccc2n1 | – | 100% | – |
| O=C(O)c1cc(C(=O)O)c2c(-c3cccc4ccccc34)cccc2n1 | – | 64% | – |
| O=C(O)c1cc(C(=O)O)c2cc(O)ccc2n1 | – | 100% | – |
| O=C(O)c1cc(C(=O)O)c2cc(Cl)ccc2n1 | 1% | 73% | – |
| O=C(O)c1cc(C(=O)O)c2cc(CCc3ccccc3)ccc2n1 | – | 47% | Ki [3]: 143 µM |
| O=C(O)c1cc(C(=O)O)c2cc(OCCc3ccccc3)ccc2n1 | – | – | Ki [3]: 189 µM |
| O=C(O)c1cc(C(=O)O)c2cc(/C=C/c3cccc4ccccc34)ccc2n1 | – | 21% | – |
| O=C(O)c1cc(C(=O)O)c2cc(/C=C/c3ccc(-c4ccccc4)cc3)ccc2n1 | – | 37% | Ki [3]: 64 µM |
| C=C(C[C@H](N)C(=O)O)C(=O)O | – | – | Ki [4]: 3000 µM |
| O=C(O)c1cc(C(=O)O)c2cc(/C=C/c3ccccc3)ccc2n1 | – | 51% | Ki [5]: 129 µM; Ki [3]: 167 µM |
| COc1cc2nc(C(=O)O)cc(C(=O)O)c2cc1OC | 58% | 100% | – |
| O=C(O)c1cc(C(=O)O)c2cc3c(cc2n1)OCCO3 | 12% | 100% | – |
| O=C(O)c1cc(C(=O)O)c2c(F)cccc2n1 | 54% | 100% | – |
| O=C(O)c1cc(C(=O)O)c2ccc(O)cc2n1 | – | 100% | – |
| O=C(O)c1cc(C(=O)O)c2cc3c(cc2n1)OCO3 | 24% | 100% | – |
| O=C(O)c1cc(=O)c2ccccc2[nH]1 [TRANSTORINE] | – | – | Ki [6]: 1300 µM |
| O=C(O)c1cc(C(=O)O)c2cc(OC3CCCCC3)ccc2n1 | – | 67% | – |
| O=C(O)c1cc(C(=O)O)c2ccc(Cl)c(Cl)c2n1 | 2% | – | – |
| O=C(O)c1cc(C(=O)O)c2cccc(Br)c2n1 | 7% | 100% | – |
| O=C(O)c1cc(C(=O)O)c2c(I)cccc2n1 | – | 100% | – |
| CCCCCCOc1ccc2nc(C(=O)O)cc(C(=O)O)c2c1 | – | 79% | – |
| O=C(O)c1cc(C(=O)O)c2cccc(-c3cccc4ccccc34)c2n1 | – | 70% | – |
| O=C(O)c1cc(C(=O)O)c2cc(Br)cc(Br)c2n1 | 2% | – | – |
| N[C@]1(C(=O)O)CC[C@H](C(=O)O)C1 (relative stereo) | – | – | Ki [4]: 700 µM |
| O=C(O)c1cc(C(=O)O)c2cc(OCCCCCCO)ccc2n1 | – | 74% | – |
| O=C(O)c1cc(C(=O)O)c2cc(I)ccc2n1 | 10% | 87% | – |
| COc1ccc(OC)c2c(C(=O)O)cc(C(=O)O)nc12 | 62% | 100% | – |

| Structure (SMILES) | Glutamate uptake remaining (% of control) [1] | Glutamate uptake remaining (% of control) [2] | also measured |
| --- | --- | --- | --- |
| COc1cc(OC)c2nc(C(=O)O)cc(C(=O)O)c2c1 | 40% | 100% | – |
| O=C(O)c1cc(C(=O)O)c2cc(-c3cccc4ccccc34)ccc2n1 | – | 53% | – |
| O=C(O)c1cc(C(=O)O)c2ccc(OCc3ccccc3)cc2n1 | 1% | 50% | – |
| COc1cc(OC)c2c(C(=O)O)cc(C(=O)O)nc2c1 | 15% | 100% | – |
| O=C(O)c1cc(C(=O)O)c2ccc(-c3ccccc3)cc2n1 | – | 91% | – |
| COc1ccc2nc(C(=O)O)cc(C(=O)O)c2c1 | 51% | 100% | – |
| O=C(O)c1cc(O)c2cccc(O)c2n1 [XANTHURENATE] | – | – | Ki [4]: 190 µM |
| O=C(O)c1cc(C(=O)O)c2ccccc2n1 | 38% | 100% | – |
| O=C(O)c1cc(C(=O)O)c2c(Br)cccc2n1 | 11% | 100% | – |
| COc1ccc2c(C(=O)O)cc(C(=O)O)nc2c1 | 48% | 100% | – |
| O=C(O)c1cc(C(=O)O)c2cccc(-c3ccccc3)c2n1 | – | 88% | – |
| Cc1cc(-c2ccc(/N=N/c3ccc4c(S(=O)(=O)O)cc(S(=O)(=O)O)c(N)c4c3O)c(C)c2)ccc1/N=N/c1ccc2c(S(=O)(=O)O)cc(S(=O)(=O)O)c(N)c2c1O [EVANS BLUE] | – | – | Ki [4]: 0.04 µM |
| O=C(O)c1cc(C(=O)O)c2cc(-c3ccccc3)ccc2n1 | – | 77% | – |
| O=C(O)c1cc(C(=O)O)c2cccc(O)c2n1 | 2% | 73% | Ki [3]: 286 µM |
| O=C(O)c1cc(C(=O)O)c2cc(OCc3ccccc3)ccc2n1 | 3% | 85% | Ki [3]: 368 µM |
| O=C(O)c1cc(C(=O)O)c2cccc(C(=O)O)c2n1 | – | 100% | – |
| O=C(O)c1cc(C(=O)O)c2cc(/N=N/c3ccccc3)ccc2n1 | 0% | 31% | Ki [7]: 288 µM |
| O=C(O)c1cc(C(=O)O)c2cc(Oc3ccccc3)ccc2n1 | – | 74% | – |
| O=C(O)c1cc(C(=O)O)c2cc(Br)ccc2n1 | 2% | 74% | – |
| O=C(O)c1cc(C(=O)O)c2c(/C=C/c3ccccc3)cccc2n1 | – | 27% | – |
| O=C(O)c1cc(C(=O)O)c2cc(OCCO)ccc2n1 | – | 100% | – |
| CCOc1ccc2nc(C(=O)O)cc(C(=O)O)c2c1 | – | 97% | – |
| O=C(O)c1cc(O)c2ccc(Cl)cc2n1 [7-CHLOROKYNURENIC ACID] | – | – | Ki [4]: 590 µM |
| O=C(O)c1cc(C(=O)O)c2cc(-c3ccc(-c4ccccc4)cc3)ccc2n1 | – | 20% | Ki [5]: 95 µM; Ki [3]: 41 µM |
| O=C(O)c1cc(C(=O)O)c2ccc(CCc3ccccc3)cc2n1 | – | 29% | – |
| COc1cccc2c(C(=O)O)cc(C(=O)O)nc12 | 20% | 90% | – |
| COc1cc(-c2ccc(/N=N/c3ccc4c(S(=O)(=O)O)cc(S(=O)(=O)O)c(N)c4c3O)c(OC)c2)ccc1/N=N/c1ccc2c(S(=O)(=O)O)cc(S(=O)(=O)O)c(N)c2c1O [CHICAGO SKY BLUE] | – | – | Ki [4]: 0.19 µM |
